Source: ChEMBL document CHEMBL5335826, “Biochemical and Structural Studies of the Carminomycin 4-O-Methyltransferase DnrK” (J Nat Prod, 2024)
Activity calls are given as the source filed them. No cut-off for these calls is given here.

System: Ambystoma mexicanum
Assay: Inhibition of Ambystoma mexicanum tail regeneration at 10 uM
Assay type: functional
How it was run: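 Stage 42 Ambystoma mexicanum embryos were manually hatched and anesthetized with benzocaine, then given 2 mm tail amputations. They were reared at 18–19 °C in artificial pond water containing test agent in DMSO (0.1% final DMSO), with solutions changed at 3 and 5 dpa. Regeneration was imaged at 0, 3, 5 and 7 dpa, ending at 7 dpa. DMSO vehicle was the negative control and geldanamycin the positive control.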

With `COc1cccc2c1C(=O)c1c(cc3c(c1O)[C@@H](O[C@@H]1O[C@@H](C)[C@H](O)[C@@H](O)[C@H]1OC)[C@H](OC)[C@](C)(O)C3=O)C2=O` the “tail regeneration inhibition (active/not active)” value was “inactive”.
In the case of `CC(=O)[C@]1(O)Cc2c(O)c3c(c(O)c2[C@@H](O[C@H]2C[C@H](N)[C@H](O)[C@H](C)O2)C1)C(=O)c1c(O)cccc1C3=O`, the “tail regeneration inhibition (active/not active)” value is reported as “inactive”.
In the case of `COc1cccc2c1C(=O)c1c(O)c3c(c(O)c1C2=O)C[C@@](O)(C(C)=O)C[C@@H]3O[C@H]1C[C@H](N)[C@H](O)[C@H](C)O1`, the “tail regeneration inhibition (active/not active)” value is reported as “inactive”.
With `CO[C@H]1[C@H](O[C@@H]2c3c(cc4c(c3O)C(=O)c3c(O)cccc3C4=O)C(=O)[C@@](C)(O)[C@H]2OC)O[C@@H](C)[C@H](O)[C@H]1O` the “tail regeneration inhibition (active/not active)” value was “inactive”.
In the case of `COc1cc(O)c2c(c1)C(=O)c1cc3c(c(O)c1C2=O)[C@@H](O[C@@H]1O[C@@H](C)[C@H](OC)[C@@H](O)[C@H]1OC)[C@H](OC)[C@](C)(O)C3=O`, the “tail regeneration inhibition (active/not active)” value is reported as “Active”.
